Assay [1] has as its system Mycobacterium tuberculosis. Put plainly: Antimycobacterial activity against Mycobacterium tuberculosis H37Rv at 1 ug/ml after 6 weeks. The class given is functional. The procedure, abridged: (§1)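 Lowenstein–Jensen slope method. Compounds dissolved in DMSO, diluted in DMSO, and an aliquot mixed into L.J. medium at 0.8 mL per 7.2 mL. Slopes set and sterilised at 75–80 °C for 3 days. M. tuberculosis H37Rv suspended with glass beads in sterile water and inoculated by 3 mm nichrome loop. DMSO-only and compound-free media served as controls.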

In assay [2] the test system is Mycobacterium tuberculosis. Put plainly: Antimycobacterial activity against Mycobacterium tuberculosis H37Rv after 6 weeks. The class given is functional. The procedure, abridged:
as §1

In brackets after ≈: the same amount, converted by molar mass.

Broadly, the MIC is the least concentration at which growth counts as inhibited. A higher MIC goes with a less susceptible organism.

Compound `S=c1[nH]nc(-c2cccc(Oc3ccccc3)c2)o1` came in with an Activity in assay [1] of 100%.

In turn, `S=c1[nH]nc(-c2ccccc2Oc2ccccc2)o1` came in with an Activity in assay [1] of 100%.

On to `CO[C@H]1/C=C/O[C@@]2(C)Oc3c(C)c(O)c4c(O)c(c(/C=N/N5CCN(C)CC5)c(O)c4c3C2=O)NC(=O)/C(C)=C\C=C\[C@H](C)[C@H](O)[C@@H](C)[C@@H](O)[C@@H](C)[C@H](OC(C)=O)[C@@H]1C` [RIFAMPIN], for which the MIC in assay [2] was determined as 0.06 µg/mL (≈ 0.0729 µM).

In assay [1], `S=c1[nH]nc(-c2cccc(Oc3ccccc3)c2)n1-c1ccccc1` displayed an Activity of 100%.

`S=c1[nH]nc(-c2ccccc2Oc2ccccc2)n1-c1ccccc1` had an Activity in assay [1] of 100%.

`c1ccc(Oc2cccc(-c3nc(-c4ccccc4)co3)c2)cc1`: in assay [1], the Activity stood at 100%.

In turn, `Oc1cc(Cl)ccc1Oc1ccc(Cl)cc1Cl` [TRICLOSAN] gave an Activity in assay [1] of 100%. Further, the lowest concentration to inhibit growth in assay [2] (MIC) was 5 µg/mL (≈ 17.3 µM).

`COc1ccc(-c2coc(-c3cccc(Oc4ccccc4)c3)n2)cc1` returned an Activity in assay [1] of 100%.

In assay [2], `NNC(=O)c1ccncc1` [ISONIAZID] yielded an MIC of 0.01 µg/mL (≈ 0.0729 µM).

In assay [1], `O=C(c1ccccc1)N1N=C(c2ccccn2)CC1c1ccc(Oc2ccccc2)cc1` (centres undefined) gave an Activity of 100%.

Turning to `S=c1[nH]nc(-c2ccc(Oc3ccccc3)cc2)o1`, the Activity in assay [1] is 100%.

In assay [1], `S=c1[nH]nc(-c2ccc(Oc3ccccc3)cc2)n1-c1ccccc1` returned an Activity of 100%.

In assay [1], `Clc1ccc(-c2coc(-c3cccc(Oc4ccccc4)c3)n2)cc1` yielded an Activity of 100%.

These data come from ChEMBL document CHEMBL1158336, “Synthesis, antitubercular activity and docking study of novel cyclic azole substituted diphenyl ether derivatives” (2009).
